Experimental data gathered from unrelated publications.
Protocols differ between the studies behind these lines.
Target: Serine/threonine-protein kinase PAK 4 (PAK4, Homo sapiens, UniProt O96013)

Compound | test | setting | measurement | value
Cc1n[nH]c2ccc(-c3cncc(OC[C@@H](N)Cc4c[nH]c5ccccc45)c3)cc12 | enzyme activity, inhibitor | 1 µM | inhibition | 26%
O=c1[nH]c2ccccc2n1C1CCN(Cc2ccc(-c3[nH]c4cc5ncnc5cc4nc3-c3ccccc3)cc2)CC1 | cell-free assay | 0.5 µM | remaining signal | 102%
Cn1cncc1[C@@](O)(COc1ccc(C#N)cc1-c1ccc(OC(F)(F)F)cc1)c1ccc(C#N)cc1 | cell-free assay, competition with immobilised ligand | 1 µM | remaining binding | 100%
COc1cc(Nc2ncc(F)c(Nc3ccc4c(n3)NC(=O)C(C)(C)O4)n2)cc(OC)c1OC | binding, competition with immobilised ligand | 10 µM | inhibition | 97%
N#CC1(c2ccccn2)CCN(Cc2cc(C(=O)O)c(=O)n3ccccc23)CC1 | cell-free assay, competition with immobilised ligand | 1 µM | remaining binding | 100%
COc1ncccc1-c1cnn2ccc(N3CCN(C(=O)OC(C)C)CC3)nc12 | binding, competition with immobilised ligand | 1 µM | remaining binding | 62%
Nc1ncc(-c2nc(N3CCOCC3)nc(N3CCOCC3)n2)c(C(F)F)n1 | binding, competition with immobilised ligand | 10 µM | remaining binding | 58%
Cn1cc(-c2cccc(N3CCc4c(sc5c4CC(C)(C)C5)C3=O)c2CO)cc(Nc2ccncn2)c1=O | enzyme activity, inhibitor | 1 µM | inhibition | -6%
C#Cc1n[nH]c2c(-c3cn(C(C)c4ccccn4)c(=O)[nH]c3=O)cc(F)cc12 (stereo not drawn) | enzyme activity, inhibitor | 1 µM | inhibition | -6%
Cc1nn(C)cc1-c1nc2c(N3CCN(Cc4ccc(Cl)cc4)CC3)c(Cl)cnc2[nH]1 | binding, competition with immobilised ligand | 1 µM | remaining binding | 100%
C#Cc1n[nH]c2c(-c3cn([C@@H](C)c4ccccc4)c(=O)[nH]c3=O)cc(F)cc12 | enzyme activity, inhibitor | 0.1 µM | inhibition | 0.6%
Cn1cc(-c2cc(F)cc(N3CCn4c(cc5c4CCCC5)C3=O)c2CO)cc(Nc2ccc(N3CCN(C4COC4)CC3)cn2)c1=O | enzyme activity, inhibitor | 0.1 µM | inhibition | 1%
